Calls of active or inactive are those of the source. The calls are words filed in the database; no cut-off is given here.
Tests used:
Mus musculus [1] = assay: Efficacy against a lethal virus challenge with an interferon sensitive virus, columbia SK was evaluated 14 days postinfection (oral dosing) as number of mice survived out of 15 tested; assay type: functional
Ovis aries [2] = species on record: Ovis aries; assay: Antibody stimulation by serum hemagglutininin titer over the titer for the infected placebo-treated control in sheep red blood cells; NA = Not active; assay type: functional, organism-based
Mus musculus [3] = assay: Percent reduction in spleen weight in mice as compared to infected untreated controls at 50 mg/kg; assay type: functional
Method in brief: (§1)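 In BALB/c mice infected ip with Rauscher leukemia virus (same-sex, ≥18 g), compound was given orally in 0.2% Noble agar/saline on days 6, 7 and 8 at 25–200 mg/kg. Animals were weighed on day 14. Spleen weight is expressed as percent reduction versus infected placebo-treated controls, and ≥50% reduction counts as active.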

Mus musculus [4] = assay: Percent reduction in spleen weight in mice as compared to infected untreated controls at 100 mg/kg; assay type: functional; method in brief: as §1
Ovis aries [5] = assay: Antibody stimulation by serum hemagglutininin titer over the titer for the infected placebo-treated control in sheep red blood cells at 50 mg/Kg of dose; value is 256/32; assay type: functional
Ovis aries [6] = assay: Antibody stimulation by serum hemagglutininin titer over the titer for the infected placebo-treated control in sheep red blood cells at 50 mg/Kg of dose; value is 32/16; assay type: functional
Ovis aries [7] = assay: Antibody stimulation by serum hemagglutininin titer over the titer for the infected placebo-treated control in sheep red blood cells at 100 mg/Kg of dose; value is 128/16; assay type: functional
Ovis aries [8] = assay: Antibody stimulation by serum hemagglutininin titer over the titer for the infected placebo-treated control in sheep red blood cells at 50 mg/Kg of dose; value is 64/16; assay type: functional
Mus musculus [9] = assay: Percent reduction in spleen weight in mice as compared to infected untreated controls at 200 mg/kg; assay type: functional; method in brief: as §1
Ovis aries [10] = assay: Antibody stimulation by serum hemagglutininin titer over the titer for the infected placebo-treated control in sheep red blood cells at 100 mg/Kg of dose; value is 32/16; assay type: functional
Ovis aries [11] = assay: Antibody stimulation by serum hemagglutininin titer over the titer for the infected placebo-treated control in sheep red blood cells at 100 mg/Kg of dose; value is 64/16; assay type: functional
Mus musculus [12] = assay: Efficacy against a lethal virus challenge with an interferon sensitive virus, columbia SK was evaluated 14 days postinfection (oral dosing) as number of mice survived out of 15 tested; NT = Not tested; assay type: functional
Ovis aries [13] = assay: Antibody stimulation by serum hemagglutininin titer over the titer for the infected placebo-treated control in sheep red blood cells at 25 mg/Kg of dose; value is 32/16; assay type: functional
Mus musculus [14] = assay: Percent reduction in spleen weight in mice as compared to infected untreated controls at 25 mg/kg; assay type: functional
Method in brief: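 BALB/c mice of the same sex, weighing at least 18 g and within a 3 g range, were inoculated ip with Rauscher leukemia virus as a 20% (w/v) spleen extract, five per group. Compound in 0.2% Noble agar/saline was given orally on days 6, 7 and 8, with SRBC ip on day 7. Mice were weighed on day 14, and percent spleen-weight reduction was taken versus infected placebo-treated controls.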

Ovis aries [15] = assay: Antibody stimulation by serum hemagglutininin titer over the titer for the infected placebo-treated control in sheep red blood cells at 50 mg/Kg of dose; NA = Not Active; assay type: functional, organism-based
Mus musculus [16] = species on record: Mus musculus; assay: Percent reduction in spleen weight in mice as compared to infected untreated controls; NA = Not Active; assay type: functional, organism-based; method in brief: as §1
Ovis aries [17] = assay: Antibody stimulation by serum hemagglutininin titer over the titer for the infected placebo-treated control in sheep red blood cells at 50 mg/Kg of dose; value is 128/16; assay type: functional
Ovis aries [18] = assay: Antibody stimulation by serum hemagglutininin titer over the titer for the infected placebo-treated control in sheep red blood cells at 25 mg/Kg of dose; value is 16/16; assay type: functional
Ovis aries [19] = assay: Antibody stimulation by serum hemagglutininin titer over the titer for the infected placebo-treated control in sheep red blood cells at 100 mg/Kg of dose; value is 512/32; assay type: functional
Ovis aries [20] = assay: Antibody stimulation by serum hemagglutininin titer over the titer for the infected placebo-treated control in sheep red blood cells at 25 mg/Kg of dose; value is 256/64; assay type: functional
Ovis aries [21] = species on record: Ovis aries; assay: Antibody stimulation by serum hemagglutininin titer over the titer for the infected placebo-treated control in sheep red blood cells; NA=Not active; assay type: functional, organism-based
Mus musculus [22] = assay: Efficacy against a lethal virus challenge with an interferon sensitive virus, columbia SK was evaluated 14 days postinfection (oral dosing) as number of mice survived out of 20 tested; assay type: functional
Ovis aries [23] = assay: Antibody stimulation by serum hemagglutininin titer over the titer for the infected placebo-treated control in sheep red blood cells at 200 mg/Kg of dose; value is 32/16; assay type: functional
Ovis aries [24] = assay: Antibody stimulation by serum hemagglutininin titer over the titer for the infected placebo-treated control in sheep red blood cells at 25 mg/Kg of dose; value is 128/16; assay type: functional
Ovis aries [25] = assay: Antibody stimulation by serum hemagglutininin titer over the titer for the infected placebo-treated control in sheep red blood cells at 200 mg/Kg of dose; value is 128/16; assay type: functional
Ovis aries [26] = species on record: Ovis aries; assay: Antibody stimulation by serum hemagglutininin titer over the titer for the infected placebo-treated control in sheep red blood cells; value is 128/16; assay type: functional
Ovis aries [27] = assay: Antibody stimulation by serum hemagglutininin titer over the titer for the infected placebo-treated control in sheep red blood cells at 50 mg/Kg of dose; value is 1024/32; assay type: functional
Ovis aries [28] = assay: Antibody stimulation by serum hemagglutininin titer over the titer for the infected placebo-treated control in sheep red blood cells at 200 mg/Kg of dose; value is 64/16; assay type: functional

SMILES: CN(C)CCCCOc1ccc2cc3ccc(OCCCCN(C)C)cc3nc2c1.Cl.O
- Survivors (Mus musculus [1]): 2
- Antibody stimulation (Ovis aries [2]): inactive
- Reduction (Mus musculus [3]): 52%

SMILES: CCN(CC)CCOc1ccc2cc3ccc(OCCN(CC)CC)cc3nc2c1.Cl.O
- Reduction (Mus musculus [4]): 70%
- Survivors (Mus musculus [1]): 15
- Antibody stimulation (Ovis aries [5]): 256

SMILES: CN1CCN(CCOc2ccc3cc4ccc(OCCN5CCN(C)CC5)cc4nc3c2)CC1
- Survivors (Mus musculus [1]): 1
- Reduction (Mus musculus [3]): 75%
- Antibody stimulation (Ovis aries [6]): 32

SMILES: Cl.c1cc2cc3ccc(OCCN4CCCCC4)cc3nc2cc1OCCN1CCCCC1
- Reduction (Mus musculus [4]): 62%
- Survivors (Mus musculus [1]): 5
- Antibody stimulation (Ovis aries [7]): 128

SMILES: CCN(CC)CCOc1ccc2cc3cc([N+](=O)[O-])c(OCCN(CC)CC)c(Cl)c3nc2c1Cl
- Survivors (Mus musculus [1]): 1
- Antibody stimulation (Ovis aries [8]): 64
- Reduction (Mus musculus [9]): 61%

SMILES: CCN(CC)CCOc1cc([N+](=O)[O-])c2cc3cc([N+](=O)[O-])c(OCCN(CC)CC)c(Cl)c3nc2c1Cl
- Antibody stimulation (Ovis aries [10]): 32
- Survivors (Mus musculus [1]): 3
- Reduction (Mus musculus [3]): 46%

SMILES: c1cc2cc3ccc(OCCN4CCCC4)cc3nc2cc1OCCN1CCCC1
- Survivors (Mus musculus [1]): 5
- Antibody stimulation (Ovis aries [11]): 64
- Reduction (Mus musculus [3]): 82%

SMILES: CCCNCCCOc1ccc2cc3ccc(OCCCNCCC)cc3nc2c1.Cl.O
- Survivors (Mus musculus [1]): 13
- Reduction (Mus musculus [9]): 96%

SMILES: CC(CCOc1ccc2cc3ccc(OCCC(C)N(C)C)cc3nc2c1)N(C)C (stereo unspecified)
- Survivors (Mus musculus [12]): 5

SMILES: Cl.NCCOc1ccc2cc3ccc(OCCN)cc3nc2c1.O
- Reduction (Mus musculus [4]): 40%
- Survivors (Mus musculus [1]): 1
- Antibody stimulation (Ovis aries [13]): 32

SMILES: CCN(CC)CCOc1ccc2cc3ccc(OCCN(CC)CC)c(Cl)c3nc2c1Cl
- Survivors (Mus musculus [1]): 7
- Antibody stimulation (Ovis aries [7]): 128
- Reduction (Mus musculus [3]): 86%

SMILES: O=P1(N(CCCl)CCCl)NCCCO1 (stereo unspecified) [CYCLOPHOSPHAMIDE ANHYDROUS]
- Reduction (Mus musculus [14]): 102%

SMILES: CCN(CC)CCOc1ccc2cc3cc([N+](=O)[O-])c(OCCN(CC)CC)c(Br)c3nc2c1Br
- Antibody stimulation (Ovis aries [15]): inactive
- Survivors (Mus musculus [1]): 5
- Reduction (Mus musculus [16]): inactive

SMILES: CNCCOc1ccc2cc3ccc(OCCNC)cc3nc2c1.Cl
- Reduction (Mus musculus [4]): 86%
- Antibody stimulation (Ovis aries [17]): 128
- Survivors (Mus musculus [1]): 1

SMILES: CN(C)CCCOc1ccc2cc3ccc(OCCCN(C)C)cc3nc2c1.Cl.O
- Antibody stimulation (Ovis aries [18]): 16
- Survivors (Mus musculus [1]): 9
- Reduction (Mus musculus [9]): 54%

SMILES: CC(C)NCCOc1ccc2cc3ccc(OCCNC(C)C)cc3nc2c1.Cl
- Survivors (Mus musculus [1]): 15
- Antibody stimulation (Ovis aries [19]): 512
- Reduction (Mus musculus [9]): 96%

SMILES: CCN(CC)CCOc1ccc2cc3ccc(OCCN(CC)CC)c([N+](=O)[O-])c3nc2c1[N+](=O)[O-]
- Reduction (Mus musculus [4]): 108%
- Survivors (Mus musculus [1]): 1
- Antibody stimulation (Ovis aries [11]): 64

SMILES: CCN(CC)CCOc1cc2nc3cc(OCCN(CC)CC)c(C)cc3cc2cc1C.Cl.O
- Reduction (Mus musculus [4]): 21%
- Survivors (Mus musculus [1]): 4
- Antibody stimulation (Ovis aries [20]): 256

SMILES: Cl.OCCNCCOc1ccc2cc3ccc(OCCNCCO)cc3nc2c1
- Antibody stimulation (Ovis aries [10]): 32
- Survivors (Mus musculus [1]): 3
- Reduction (Mus musculus [3]): 35%

SMILES: CCNCCOc1ccc2cc3ccc(OCCNCC)cc3nc2c1.Cl.O
- Reduction (Mus musculus [4]): 89%
- Survivors (Mus musculus [1]): 7
- Antibody stimulation (Ovis aries [13]): 32

SMILES: CCC(CO)NCCCOc1ccc2cc3ccc(OCCCNC(CC)CO)cc3nc2c1.Cl.O (stereo unspecified)
- Reduction (Mus musculus [4]): 74%
- Antibody stimulation (Ovis aries [21]): inactive

SMILES: CCN(CC)CCOc1ccc2c(c1)C(=O)c1cc(OCCN(CC)CC)ccc1-2 [TILORONE]
- Survivors (Mus musculus [22]): 5

SMILES: CCNCCCOc1ccc2cc3ccc(OCCCNCC)cc3nc2c1.Cl.O
- Antibody stimulation (Ovis aries [23]): 32
- Survivors (Mus musculus [1]): 7
- Reduction (Mus musculus [9]): 78%

SMILES: CCN(CC)CCCOc1ccc2cc3ccc(OCCCN(CC)CC)cc3nc2c1.Cl.O
- Antibody stimulation (Ovis aries [24]): 128
- Reduction (Mus musculus [4]): 72%
- Survivors (Mus musculus [1]): 13

SMILES: CCCCNCCOc1ccc2cc3ccc(OCCNCCCC)cc3nc2c1.Cl.O
- Reduction (Mus musculus [4]): 92%
- Antibody stimulation (Ovis aries [25]): 128
- Survivors (Mus musculus [1]): 7

SMILES: CCN(CC)CCOc1ccc2cc3cc(N)c(OCCN(CC)CC)c(Cl)c3nc2c1Cl.Cl.O
- Antibody stimulation (Ovis aries [26]): 128
- Reduction (Mus musculus [14]): 55%

SMILES: Cl.O.c1cc2cc3ccc(OCCCN4CCCCC4)cc3nc2cc1OCCCN1CCCCC1
- Antibody stimulation (Ovis aries [27]): 1024
- Survivors (Mus musculus [1]): 9
- Reduction (Mus musculus [3]): 74%

SMILES: CCCNCCOc1ccc2cc3ccc(OCCNCCC)cc3nc2c1.Cl.O
- Reduction (Mus musculus [4]): 101%
- Antibody stimulation (Ovis aries [28]): 64
- Survivors (Mus musculus [1]): 10

SMILES: CNCCCOc1ccc2cc3ccc(OCCCNC)cc3nc2c1.Cl.O
- Reduction (Mus musculus [4]): 18%
- Survivors (Mus musculus [1]): 8
- Antibody stimulation (Ovis aries [13]): 32

SMILES: CCN(CC)CCOc1ccc2cc3ccc(OCCN(CC)CC)c(Br)c3nc2c1Br
- Survivors (Mus musculus [1]): 6
- Reduction (Mus musculus [9]): 92%
- Antibody stimulation (Ovis aries [11]): 64

— ChEMBL document CHEMBL1122410, “Synthesis of 3,6-bis(aminoalkoxy)acridines and their effect on the immune System” (1983)
